Results pooled from the literature.
Protocols differ between the studies behind these lines.
Effect on: microbial growth

| Compound | organism | assay | test system | setting | MIC |
| --- | --- | --- | --- | --- | --- |
| CCN1CCN(c2cc3c(cc2F)c(=O)c(C(=O)O)cn3C2CC2)CC1 | Salmonella enterica |  | ENTERITIDIS | 20 h, pH 7.2 | 0.0625 µg/mL |
| O=C(O)CN1C(=O)/C(=C/c2c3ccccc3c(-c3ccc(N(c4ccccc4)c4ccccc4)cc3)c3ccccc23)NC1=S | Bacillus cereus | broth dilution | ATCC10876 |  | > 1000 µg/mL |
| Cc1cc(NS(=O)(=O)c2ccc(N)cc2)no1 | Salmonella enterica |  |  | 20 h, pH 7.2 | 64 µg/mL |
| C[C@@H](O)[C@H]1C(=O)N2C(C(=O)O)=C(S[C@@H]3CN[C@H](C(=O)N(C)C)C3)[C@H](C)[C@H]12 | Salmonella enterica | broth dilution | ENTERITIDIS | clinical isolate | ≤ 0.5 µg/mL |
| O=C1NC(=S)N/C1=C\c1ccc(-c2ccc(N(c3ccccc3)c3ccccc3)cc2)c2ccccc12 | Bacillus cereus | broth dilution | ATCC10876 |  | > 1000 µg/mL |
| O=C(Nc1ncc([N+](=O)[O-])s1)c1cccnc1F | Helicobacter pylori | broth dilution | 26695 | 27 h | 3.7 µM |
| Oc1ccc(-c2nc(-c3ccc(Oc4ccccc4)cc3)no2)cc1 | Bacillus cereus | broth dilution | ATCC13061 |  | 2 µg/mL |
| O=C(O)c1cn(C2CC2)c2cc(N3CCNCC3)c(F)cc2c1=O | Bacillus cereus | broth dilution | ATCC10876 |  | 0.12 µg/mL |
| O=C(Nc1ncc([N+](=O)[O-])s1)c1ccncc1F | Helicobacter pylori | broth dilution | 26695 | 27 h | 3.7 µM |
| CS(=O)(=O)c1ccc([C@@H](O)[C@@H](CF)NC(=O)C(Cl)Cl)cc1 | Salmonella enterica |  | F98, TYPHIMURIUM | 20 h, pH 5.5 | 4 µg/mL |
| C=C[C@@]1(C)C=C2CC[C@@H]3[C@](C)(CCC[C@@]3(C)C(=O)O)[C@H]2CC1 | Helicobacter pylori | broth dilution |  |  | 31.2 µg/mL |
| O=C(Nc1ncc([N+](=O)[O-])s1)c1cccnc1 | Helicobacter pylori | broth dilution | 26695 | 27 h | 4 µM |
| O=C(O)CN1C(=O)/C(=C/c2ccc(-c3ccc(N(c4ccccc4)c4ccccc4)cc3)cc2)NC1=S | Bacillus cereus | broth dilution | ATCC10876 |  | 125 µg/mL |
| COc1cc(-c2cc(=O)c3c(O)cc(O)cc3o2)ccc1O | Helicobacter pylori | broth dilution |  |  | 3.9 µg/mL |
| CC1(C)S[C@@H]2[C@H](NC(=O)[C@H](N)c3ccccc3)C(=O)N2[C@H]1C(=O)O | Salmonella enterica |  |  | 20 h, pH 7 | 1 µg/mL |
| O=C1NC(=S)S/C1=C\c1ccc(-c2ccc(N(c3ccccc3)c3ccccc3)cc2)c2ccccc12 | Bacillus cereus | broth dilution | ATCC10876 |  | 1000 µg/mL |
